VIM-2 inh: VIM-2 metallo-beta-lactamase inhibitors, primary screen, biochemical, epi-absorbance readout, Pseudomonas aeruginosa enzyme. 290,000 tested, 0.89% active. purified VIM-2, nitrocefin hydrolysis, epi-absorbance fluorescence. inhibition, % at 5.6 µM;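 active = inhibition above the mean of all tested compounds plus 3 SD, cutoff set per screening run, cut at about 7.5% in these data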;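 also: red hydrolysis product quenches plate fluorescence so inhibitors raise well fluorescence; 0% = enzyme with DMSO and 100% = DMSO without enzyme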
IMP-1 inh: IMP-1 metallo-beta-lactamase inhibitors, primary screen, biochemical, epi-absorbance readout, Pseudomonas aeruginosa enzyme; inhibition, % at 5.6 µM; metallo-beta-lactamase IMP-1 (Pseudomonas aeruginosa); 290,000 tested, 0.45% active; purified IMP-1, nitrocefin hydrolysis, epi-absorbance fluorescence;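 active = inhibition above the mean plus 3 SD of all compounds in the same screening run, cut at about 4.5% in these data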;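 also: 0% = IMP-1 with DMSO and 100% = DMSO wells lacking enzyme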
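System: purified recombinant IMP-1 beta-lactamase. Medium: Zinc- and detergent-supplemented HEPES buffer, pH 7.1. Compound: one 5.6 µM dose […]. Schedule: 15 min preincubation plus 25 min reaction at 25 °C. Technique: Epi-absorbance fluorescence, 480 nm excitation, 530 nm emission.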
eIF4H FP inh: human eIF4H binding inhibitors, primary screen, translation initiation inhibitor project, biochemical, uHTS, fluorescence polarization. Eukaryotic translation initiation factor 4H (Homo sapiens), Q15056. eIF4H fluorescence polarization binding assay. 290,000 tested, 0.94% active. inhibition, % at 35 µM;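 also: calls also rest on retests at 20 µM and on dose response follow-up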
MLLE-PAM2 inh: inhibitors of PABP1 MLLE–PAM2 peptide binding, primary screen, biochemical, fluorescence polarization, FITC-PAM2, GST-MLLE; Polyadenylate-binding protein 1 (Homo sapiens), P11940; inhibition, % at 20 µM; 360,000 tested, 0.36% active; AID 588489, 2011; in the data active = inhibition above about 35%, passing the limit was not always enough;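 also: plate controls were DMSO wells with GST-MLLE for no effect and wells lacking GST-MLLE protein for full effect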
PABP FP inh: PABP poly(A) RNA binding inhibitors, primary screen, biochemical, fluorescence polarization, uHTS; Polyadenylate-binding protein 1 (Homo sapiens), P11940; calls only at 35 µM; 290,000 tested, 1% active; AID 2014, 2009;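 also: calls also rest on retests at 20 µM and on dose response follow-up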
* = called active by the depositor; i = inactive; ? = inconclusive; . = no result shown; + = active, no number. Most compounds without a hit are left out; they make up all but 2.2% or so of the library. Unless noted, no rule for the calls is given here.

SMILES | VIM-2 inh | IMP-1 inh | eIF4H FP inh | MLLE-PAM2 inh | PABP FP inh
CCn1c(C)c(C(=O)c2ccccc2)c(C#N)c1C(=O)O | -3.5 | -0.7 | 1.0 | 3.5 | i
CCn1c(=O)c2cc(C(=O)NC(C)C)sc2c2ccccc21 | 5.7 | 0.0 | -10.2 | -4.0 | i
COc1ccc(-c2noc(CN(C(=O)c3ccc4c(c3)OCO4)C(C)C)n2)cc1OC | . | . | . | -7.5 | .
CN1C(=O)N(C)c2ccc(C=O)c3cccc1c23 | 5.7 | -3.0 | ? | 58.1* | i
Cn1c(=O)c(NC2CCCCC2)c2c3c(cccc31)C(=O)c1ccccc1-2 | 7.2 | 5.9* | ? | i | ?
Cc1ccc(-n2nc3c(=O)n(CCCC(=O)NCCN4CCN(C)CC4)nc(C)c3c2C)cc1 | 1.7 | 4.9* | 18.6 | -10.0 | i
COC(=O)N=Nc1c(O)n(Cc2ccccc2)c2ccccc12 | -2.9 | -4.3 | 3.5 | 9.0 | i
S=C(NCCc1ccc(Cl)cc1)NC1CC1 | -1.1 | -3.6 | 24.1 | -27.9 | i
COC(=O)c1ccc(N(C(=O)c2ccco2)C(C(=O)NC2CCCC2)c2ccco2)cc1 (stereo unspecified) | 2.8 | 4.5* | 3.2 | 8.9 | i
CNC(=S)NN=C(C)c1ccc(OC)cc1O | . | . | . | 43.1* | .
CC(=O)Nc1ccc2c(O)cc(S(=O)(=O)O)cc2c1 | . | . | . | 7.9 | .
CC12CCCCN1CCCc1c2[nH]c2ccccc12 (stereo unspecified) | -4.2 | -2.3 | ? | 40.5* | ?
CN1C2C=C3C(C#N)=C(N)C(C#N)(C#N)[C@@H](c4cccs4)C3C1CC2 (stereo partly specified) | -4.6 | -6.2 | 59.1* | 16.9 | +
COC(=O)[C@H]1[C@@H](C)N(Cc2ccccc2)C(=O)N[C@H]1c1ccccc1 | . | . | . | 6.5 | .
CCOc1ccc(Nc2c3ccccc3nc3ccccc23)cc1 | 9.6* | -2.5 | -1.7 | -11.9 | i
CSc1ccc(C2NC(=O)c3c(sc4c3CCN(C)C4)N2)cc1 (stereo unspecified) | 0.6 | -1.1 | 108.6* | -65.2 | +
COc1ccc(-c2cccc3c2NC(=O)C3=O)cc1OC | . | . | . | 3.8 | .
C/C=C/c1ccc2c(c1)O[C@@H](CN(C)C(=O)c1ccc(F)cc1)[C@@H](C)CN([C@H](C)CO)S2(=O)=O | . | . | . | -6.0 | .
c1ccc(OCC2CCNCC2)nc1 | -1.2 | -1.7 | -7.4 | 1.1 | i
Cc1ccc[n+](-c2nc([O-])sc2/C=N/Nc2ccc([N+](=O)[O-])cc2)c1 | -2.5 | -2.1 | 116.6 | 60.0* | i
O=C(CNC(=O)c1ccncc1)Nc1ccc(F)c(F)c1 | -3.2 | -1.0 | -5.7 | -10.4 | i
Cc1onc(-c2c(F)cccc2Cl)c1C(=O)Nc1c(C)n(C)n(-c2ccccc2)c1=O | -3.9 | -3.1 | -7.6 | 9.9 | i
Clc1ccc2nncn2n1 | -2.0 | -2.9 | -4.3 | 15.2 | i
Cc1nc(-c2ccc([N+](=O)[O-])cc2)nc2[nH]ccc(=O)c12 | 9.7* | -0.3 | -8.7 | -2.6 | i
CS(=O)(=O)NNC(=O)Cn1nnc(-c2ccc(OCc3ccccc3Cl)cc2)n1 | . | . | . | -10.9 | .
SMILES | VIM-2 inh | IMP-1 inh | eIF4H FP inh | MLLE-PAM2 inh | PABP FP inh
CC(=O)Nc1nc(=O)c2ccccc2s1 | 6.2 | -1.9 | 8.4 | 28.4 | i
Cc1ccccc1NC(=O)c1cc2c(=O)n3cccc(C)c3nc2s1 | 9.2* | -1.7 | -2.8 | -5.9 | i
O=C(Nc1ccc2ncccc2c1)c1ccccc1Cl | -0.8 | -2.1 | 0.4 | -132.2 | +
Cc1cccc(N(CC(=O)NCCSCc2ccco2)S(=O)(=O)c2ccccc2)c1 | 0.9 | -2.0 | 3.8 | 37.7 | i
COCCn1cnnc1SCC(=O)Nc1ccccc1C(=O)Nc1ccc2c(c1)OCO2 | -3.8 | -1.7 | 5.6* | -5.0 | i
N#CC1=C(N)OC2=C(CC/C2=C\c2ccccc2)C1c1ccccc1 (stereo unspecified) | -2.3 | 5.2* | ? | 72.8 | ?
O=C(NNC(=O)C1[C@H]2CCCC[C@@H]12)c1ccc(=O)oc1 (stereo partly specified) | -0.3 | -1.0 | ? | -21.4 | +
CC(C)(C)c1csc(NC(=O)c2ccc3nccnc3c2)n1 | -2.7 | -1.7 | -8.2 | -4.2 | i
Cc1ccc(NC(=O)CSC(N)=O)cc1Cl | -3.7 | -3.0 | -2.5 | 40.7* | i
O=C(N/N=C/c1ccccc1O)C1(O)c2ccccc2-c2ccccc21 | -6.3 | -2.8 | + | 3.0 | +
Cc1nn(CC(=O)NCc2ccc(-n3cccn3)cc2)c(C)c1[N+](=O)[O-] | -5.8 | -2.2 | 1.9 | 11.7 | i
Cc1ccc(NC(=O)CSc2nc3c(c(=O)[nH]2)CCC3)c(C)c1 | -5.7 | -1.3 | -5.1 | -1.2 | i
Cc1[nH]n(-c2ccccc2)c(=O)c1N=Nc1ccc2c(c1)OCO2 | -2.4 | -2.0 | -4.2 | -2.1 | i
O=C(C1CCN(C2CCN(C/C=C/c3ccccc3)CC2)CC1)N1CCOCC1 | -1.9 | -1.4 | 56.2* | -7.9 | +
CC1(C)CC(=O)C=C(CN2C(=O)c3ccccc3C2=O)C1=O | . | . | . | 2.9 | .
N#CC1=C(N)OC2=C(C(=O)CCC2)C1c1ccccc1 (stereo unspecified) | 0.9 | -0.9 | -2.1 | 4.6 | i
COc1ccc(Cn2c(-c3ccc(OC)cc3)n[nH]c2=S)cc1 | 10.5* | -2.8 | -12.2 | -19.1 | i
COc1ccc(C(=O)NN2CCCCC2)cc1OC | -1.1 | 0.4 | 15.9 | 1.8 | i
CN1C2C=C3C(C#N)=C(N)C(C#N)(C#N)[C@H](c4c(F)cccc4F)[C@H]3C1CC2 (stereo partly specified) | -2.7 | -1.4 | 52.6 | 22.5 | i
CCN(CC)C(=O)CSc1nnc2nnc3cc(C)ccc3n12 | 1.9 | 3.7 | ? | 39.6* | ?
CCOc1ccc(/C=C2\SC(=S)N(C(C(=O)O)c3ccccc3)C2=O)cc1OC (stereo unspecified) | -1.4 | -2.4 | -4.3 | -1.6 | i
COc1ccc(Nc2nnc(SCc3cc(=O)n4ccsc4n3)s2)cc1 | -3.4 | -1.4 | 74.7* | 6.9 | +
CC1CCCN(CC(=O)N2c3ccccc3Sc3ccccc32)C1 (stereo unspecified) | -0.9 | -2.1 | 3.1* | -0.3 | i
CCCNc1cc(=S)nc(N)[nH]1 | -4.8 | -4.4 | ? | 41.9* | ?
CC(C)C[C@@H](CSc1ccc(Br)cc1)N1CCN(CC(C)C)CCC1=O | . | . | -5.1 | 15.6 | i
CN1C(=O)N(C)C2(c3ccccc3)NC(=O)NC12c1ccccc1 (stereo unspecified) | -2.7 | -4.5 | 5.2 | -6.0 | i
CSc1nc2ccc3nc(NC(=O)c4ccc(C)cc4)sc3c2s1 | -2.4 | -1.6 | -7.8 | -0.6 | i
O=C1[C@H]2[C@@H](c3ccccc3)N[C@]3(CCCN(Cc4ccc(F)cc4)C3=O)[C@H]2C(=O)N1Cc1ccccc1 | . | . | . | 10.6 | .
CC(=O)NNC(=O)c1sc(=S)n2c1[nH]c(=O)c1sccc12 | 23.1* | -1.2 | 53.6* | 34.0 | +

Screening results (PubChem)
